Assay outcomes: PubChem, several laboratories
In the library only some 1.7% were active in any assay of this set; here they are far more common.
IDE act: activators of human insulin-degrading enzyme in cells; P14735; HEK cells, FAbeta-B cleavage, fluorescence polarization; 0% vehicle, 100% cell-free pure enzyme wells; activation, % at 5.96 µM; 0.073% of 340,000 active; AID 493087;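 active means activation above the mean of all tested compounds plus 3 SD, set per screening campaign, cut at about 17% in these data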
TPT1 inhibitor: C. albicans TPT1 enzyme inhibition; 0.81% of 300,000 active; inhibition, % at 5 µM; recombinant caTPT1, FP RNA substrate dephosphorylation; AID 1962;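 active means inhibition above the mean of all tested compounds plus 3 SD, set per screening campaign, cut at about 24% in these data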;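 further: plate controls were DMSO alone for no effect and ferristatin control at 100 nM for full effect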
CSN inh: blocks human CSN-mediated cullin deneddylation. Q92905. Purified CSN, SCF-Nedd8-OG deneddylation, fluorescence polarization. inhibition, % at 12.5 µM. 0.38% of 360,000 active. AID 651999;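 active means pattern-corrected inhibition above about 35%, with an unprinted fluorescence ratio check between 0.5 and 1.5, limit read from the data, passing the limit was not always enough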;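 further: 0% = enzyme with substrate and 100% = substrate without enzyme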
Target sequence (Q92905 whole entry, looked up, one chain of several): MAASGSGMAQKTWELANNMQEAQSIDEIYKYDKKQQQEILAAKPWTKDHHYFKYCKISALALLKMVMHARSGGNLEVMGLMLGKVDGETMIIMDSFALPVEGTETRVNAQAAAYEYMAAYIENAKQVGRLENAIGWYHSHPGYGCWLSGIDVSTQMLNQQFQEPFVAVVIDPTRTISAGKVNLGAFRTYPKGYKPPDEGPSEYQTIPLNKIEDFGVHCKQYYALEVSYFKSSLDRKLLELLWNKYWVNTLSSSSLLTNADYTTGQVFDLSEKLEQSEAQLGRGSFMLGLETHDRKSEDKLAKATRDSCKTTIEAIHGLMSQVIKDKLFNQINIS
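Assay system: purified human Csn5 enzyme expressed in HEK293T cells; Input: 0.24 nM Csn5 enzyme, final concentration; Reagent: 10 nM SCFSkp2-Nedd8OG; Compound dosing: 12.5 µM single point; Times: reaction 90 min, room temperature; Technique: fluorescence polarization readout.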
Rpn11 block: blocks the human proteasome subunit Rpn11. AID 588493. calls only at 20 µM. O00487. 0.59% of 360,000 active. human 26S proteasome, Ub4-pepOG fluorescence polarization; 20S core pre-blocked with epoxomicin;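 active means inhibition at 20 µM, scaled to each plate's controls, above about 33%, limit read from the data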
Target sequence (O00487 whole entry, looked up): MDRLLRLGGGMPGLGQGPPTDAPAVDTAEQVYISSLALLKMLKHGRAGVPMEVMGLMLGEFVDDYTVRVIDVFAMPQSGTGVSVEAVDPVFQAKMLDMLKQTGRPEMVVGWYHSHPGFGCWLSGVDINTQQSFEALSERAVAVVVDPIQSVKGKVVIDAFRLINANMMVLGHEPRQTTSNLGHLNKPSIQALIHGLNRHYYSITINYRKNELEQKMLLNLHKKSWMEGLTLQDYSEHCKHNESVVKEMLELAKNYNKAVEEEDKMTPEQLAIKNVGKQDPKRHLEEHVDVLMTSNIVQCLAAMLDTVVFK
IDE cell inh: inhibits human insulin-degrading enzyme in HEK cells; P14735; FAbetaB cleavage, fluorescence polarization; inhibition, % at 5.59 µM; 0.41% of 320,000 active; AID 434962;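 active means percent inhibition above the average of all tested compounds plus 3 SD, set per screening campaign, cut at about 16% in these data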;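 further: IDE supplied by intact live HEK cells; FP after avidin binding of uncleaved biotin substrate so inhibition keeps polarization high; 0% = DMSO wells and 100% = 60 µM reference IDE inhibitor Ii1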
HNF4A DNA FP: change in binding of human HNF4 alpha to DNA | P41235 | HNF4a-FITC DNA binding, fluorescence polarization, 1 h | activity change, % at 10 µM | 0.3% of 360,000 active | AID 1224865; in the data active means activity change above about 30%, passing the limit was not always enough
caTPT1 confirm: confirmation of Candida albicans TPT1 inhibitors; shares compounds with TPT1 inhibitor; recombinant caTPT1, fluorescence polarization, RNase T1 coupled; inhibition, % at 5 µM; 74% of 2,400 active; AID 2149;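 active means inhibition above the primary screen limit, the mean inhibition of all tested compounds plus 3 SD, cut at about 25% in these data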
RNase T1 inh: blocks Aspergillus oryzae RNase T1, a TPT1 counter-screen | RNase T1 cleavage, fluorescence polarization, 1536-well | inhibition, % at 5 µM | shares compounds with TPT1 inhibitor | 83% of 2,400 active;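 active means inhibition above the solvent-only control well mean plus 3 SD, limit set per screening run, cut at about 23% in these data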;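 further: plate controls were DMSO wells with enzyme for no effect and wells without RNase T1 for full effect; inhibitors block cleavage so intact labeled substrate keeps polarization high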
IDE cell inh cf: cellular human IDE inhibition, confirmation | inhibition, % at 5.59 µM | AID 435028 | HEK cells, FAbetaB cleavage, fluorescence polarization | 51% of 1,200 active | shares compounds with IDE cell inh;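 active means mean inhibition across triplicate wells above the cutoff set by the earlier primary insulin-degrading enzyme screen, cut at about 16% in these data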;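 further: 0% = DMSO wells and 100% = 60 µM reference IDE inhibitor Ii1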
HEK cytotox: HEK cell cytotoxicity, counter-screen for IDE inhibitors. shares compounds with IDE cell inh. HEK293 cytotoxicity, ATP luminescence. inhibition, % at 5.59 µM. 28% of 1,200 active; in the data active means inhibition above about 22%;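 further: 0% = vehicle wells and 100% = reference cytotoxic drug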
Rpn11 confirm: Rpn11 inhibition confirmation, single concentration; shares compounds with Rpn11 block; purified human 26S proteasome, Ub4-pepOG fluorescence polarization; proteasome pretreated with epoxomicin; inhibition, % at 20 µM; 29% of 1,900 active; AID 602318
MMP-2 counter: counter-screen for RPN11 inhibitors: inhibition of human MMP-2. recombinant MMP-2, FRET peptide cleavage fluorescence. 4% of 1,900 active. shares compounds with Rpn11 block. inhibition, % at 20 µM;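 further: human MMP-2 activated beforehand with APMA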
Thrombin FP: counter-screen for RPN11 inhibitors: inhibition of bovine thrombin | shares compounds with Rpn11 block | bovine thrombin cleavage of Ub4-pepOG, fluorescence polarization | inhibition, % at 20 µM | 13% of 1,900 active | AID 602333;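 active means mean inhibition at least 40% at 20 µM, or signal 3 deviations below plate average, so some actives read negative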;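 further: plate controls were thrombin with DMSO for no effect and buffer wells lacking thrombin for full effect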
* marks the source's active call; other numbers are inactive results; i = inactive; / = not tested or not shown; + = active, no number. Unless noted, no stated cut-off is given here; in the data, active means inhibition above about 40%; inactive means the rest.

SMILES	IDE act	TPT1 inhibitor	CSN inh	Rpn11 block	IDE cell inh	HNF4A DNA FP	caTPT1 confirm	RNase T1 inh	Rpn11 confirm	MMP-2 counter	Thrombin FP	others
O=S(=O)(c1cccc(Br)c1)N1CCN(c2ccnc3cc(Cl)ccc23)CC1	-19.4	-0.5	-0.1	i	14.0	-0.4	/	/	/	/	/
O=S(=O)(c1ccccc1OC(F)(F)F)N1CCN(c2ccnc3cc(Cl)ccc23)CC1	-19.9	1.7	-9.0	i	15.0	-2.6	/	/	/	/	/
Cc1c([C@@H]2C[C@H]3CN(Cc4cccc(Cl)c4)C(=O)[C@]34CCCN24)cnn1C	-0.4	31.6*	6.7	+	4.6	20.7	33.9*	47.7*	38.4	-33.4	5.3
COc1cc(/C=C2\COC/C(=C\c3cc(OC)c(OC)c(OC)c3)C2=O)cc(OC)c1OC	7.0	/	20.3	i	/	2.3	/	/	/	/	/
Cc1sc2ncn(CC(=O)NCC(=O)N(C)Cc3ccccc3)c(=O)c2c1C	-3.2	-2.2	1.0	i	2.6	-1.8	/	/	/	/	/
O=C(N/N=C/c1cn(-c2cccs2)nc1-c1ccccc1)c1ccccc1O	3.4	-1.7	-3.5	i	7.5	-0.9	/	/	/	/	/
COc1cc(/C=C2/C(=N)N3C(=NC2=O)SN=C3S(C)(=O)=O)ccc1OC(=O)c1ccco1	-13.4	25.1*	30.7	+	6.2	51.2*	31.6*	35.5*	67.1*	13.5	38.9
COc1cc(/C=C(\C#N)C(=O)NCCc2ccccc2)cc(OC)c1O	-62.4	76.1*	34.6	+	44.2*	9.1	103.5*	106.4*	53.6*	3.1	52.3*	IDE cell inh cf=76.2*;HEK cytotox=12.3
COc1ccc(CN2CCCC(CNC(=O)c3ccc(F)cc3)C2)c(F)c1 (configuration not stated)	3.4	-4.5	-2.8	i	-2.0	-2.8	/	/	/	/	/
O=C(NCc1ccco1)c1ccccc1	1.7	0.5	-6.1	i	4.2	0.2	/	/	/	/	/
COc1cc([N+](=O)[O-])cc(/C=N/NC(=O)c2cc(-c3ccccc3)nc3ccccc23)c1O	12.9	41.1*	24.0	+	0.7	17.3	29.1*	44.5*	68.0*	30.7	11.0
COc1ccc(CNC(=O)/C=C/c2cc([N+](=O)[O-])ccc2OC(F)F)cc1	4.0	-1.7	-1.4	i	-1.0	-1.2	/	/	/	/	/
COC(=O)C1=NN(c2ccc(OC)cc2)C2C(=O)N(c3ccccc3OC)C(=O)C12 (configuration not stated)	/	-1.3	4.0	i	-3.7	7.0	/	/	/	/	/
Cc1ccc(CO/N=C\Cc2snc(Sc3ncc(C(F)(F)F)cc3Cl)c2C#N)cc1	2.2	35.2*	19.9	+	3.7	19.9	27.0*	34.1*	60.1*	9.7	49.1*
Cc1[nH]c2ccccc2c1/C=C/C(=O)c1ccncc1	3.4	76.4*	8.5	+	10.8	12.9	76.8*	86.5*	42.1*	-61.1	37.0
Cc1cc(C)cc(NC(=O)/C(C#N)=C/c2cn(CC(=O)NCc3ccco3)c3ccccc23)c1	9.2	1.8	-5.0	i	-2.7	-0.8	/	/	/	/	/
Cc1ccc(NS(=O)(=O)c2cc([N+](=O)[O-])ccc2N/N=C/c2sc(N3CCOCC3)nc2-c2ccccc2)c(C)c1	0.2	56.1*	14.2	+	1.1	20.6	55.3*	73.0*	39.3	-5.2	8.7
COc1ccc(C2CC(c3ccccc3)=NN2c2ccc(N)cc2)cc1 (configuration not stated)	6.7	28.7*	-5.1	+	-0.3	18.8	38.0*	50.5*	37.2	36.3	16.1
O=C(NC1CCCC1)C(c1ccncc1)N(Cc1ccccc1F)C(=O)c1csnn1 (configuration not stated)	-5.1	1.9	-5.6	i	-1.7	4.0	/	/	/	/	/
Cc1cc(/C=C2\SC(=S)NC2=O)cc(C)c1O	-7.6	35.5*	33.4	+	16.4*	34.5*	10.2	16.8	26.0	7.9	18.8	IDE cell inh cf=30.6*;HEK cytotox=11.3
CCOc1ccc(S(=O)(=O)N(CC(=O)N/N=C/c2ccc(-c3ccc([N+](=O)[O-])cc3)o2)c2ccccc2)cc1	2.7	38.6*	8.7	+	3.3	-9.8	39.3*	52.0*	43.5*	74.3*	18.6
O=C(CCNC(=O)c1ccccc1)N=Nc1c(O)[nH]c2ccccc12	/	0.8	/	/	-0.9	/	/	/	/	/	/
CCN(CC)c1ccc(/C=N/Nc2nn[nH]n2)cc1	6.3	0.5	2.8	i	7.4	9.7	/	/	/	/	/
O=c1cc(Cl)[nH]c(=O)n1CCNc1ncc(C(F)(F)F)cc1Cl	0.7	73.5*	36.6*	+	5.0	50.5*	72.4*	84.7*	99.1*	7.1	87.0*
COc1ccc(OC)c(CN2CCN(C(=O)c3cccc4ccccc34)CC2)c1	-1.6	-5.6	3.1	i	-0.7	7.4	/	/	/	/	/
SMILES	IDE act	TPT1 inhibitor	CSN inh	Rpn11 block	IDE cell inh	HNF4A DNA FP	caTPT1 confirm	RNase T1 inh	Rpn11 confirm	MMP-2 counter	Thrombin FP	others
COc1cc(/C=C2/CCC/C(=C\c3cc(O)c(OC)c(Cl)c3)C2=O)cc(Cl)c1O	-20.5	36.4*	9.4	+	23.5*	14.6	18.7	23.2*	7.2	46.9*	5.3	IDE cell inh cf=24.1*;HEK cytotox=87.4*
CCOc1cc(/C=C2\SC(=O)N(c3ccc(O)cc3)C2=O)ccc1O	-21.6	69.9*	26.6	+	13.6	8.2	73.8*	77.0*	15.2	1.0	6.1
COc1ccc(C2CC(c3ccccc3O)=NN2c2ccccc2)cc1 (configuration not stated)	6.2	-2.7	1.8	i	8.1	-1.9	/	/	/	/	/
COc1ccc(-c2nnc3ccc(SCC(=O)Nc4nccs4)nn23)cc1OC	-1.1	-3.5	0.7	i	5.1	3.4	/	/	/	/	/
COC(=O)c1ccc(NC(=S)NCc2ccco2)cc1	4.2	3.4	-13.3	i	-1.0	5.3	/	/	/	/	/
COc1cc(/C=C2\CC/C(=C\c3cc(OC)c(O)c(OC)c3)C2=O)cc(OC)c1O	-3.0	91.0*	123.7	+	7.4	25.0	95.0*	100.6*	88.6*	5.4	80.5*
